# Screens (PubChem)
# Rows were chosen to be rich in hits. Some 2% of all compounds tested hit in one or more screens of this group.
# LMPTP block: LMPTP phosphatase inhibitors, primary screen, biochemical, fluorescence intensity, uHTS. recombinant LMPTP-A, OMFP fluorogenic substrate. Low molecular weight phosphotyrosine protein phosphatase (Homo sapiens), P24666. inhibition, % at 20 µM. actives 0.22% (n = 360,000). AID 651560, 2012;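 active = compounds that cut the enzyme signal by at least half of the control window in the single-dose screen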;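 also: plate controls were DMSO wells with enzyme plus substrate for no effect and substrate without enzyme for full effect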
# Target sequence (P24666 whole entry, looked up): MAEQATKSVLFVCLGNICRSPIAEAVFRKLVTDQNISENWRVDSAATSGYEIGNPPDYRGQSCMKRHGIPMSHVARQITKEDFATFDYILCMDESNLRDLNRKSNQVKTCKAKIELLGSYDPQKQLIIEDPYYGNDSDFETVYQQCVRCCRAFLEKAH
#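 Assay system: LMPTP-A phosphatase enzyme | Input: 0.625 nM enzyme | Also added: Fluorogenic phosphatase substrate OMFP at 400 µM final | Compound dosing: One test concentration per compound, 20 µM, with 3% DMSO overall | Schedule: 50 min enzyme reaction at room temperature, protected from light | Signal: Fluorescence intensity | Benchmarks: no-enzyme and uninhibited controls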
# STEP block: STEP phosphatase inhibitors, primary screen, biochemical, fluorescence intensity, uHTS. Tyrosine-protein phosphatase non-receptor type 5 (Homo sapiens), P54829. recombinant STEP, OMFP fluorogenic substrate. inhibition, % at 20 µM. actives 0.25% (n = 360,000). AID 588621, 2011;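 active = inhibition at 20 µM, scaled per plate between control wells, above about 37%, limit read from the data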;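 also: 0% = DMSO with enzyme and substrate and 100% = substrate only without enzyme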
#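 Measure: Control-normalized % inhibition with plate pattern correction | Test system: STEP phosphatase, cell-free reaction | Medium: pH 6.0 Bis-Tris with DTT and Tween 20 | Technique: Fluorescence, 480/540 nm | Times: Reaction 20 min, ambient temperature | Doses: Single compound dose of 20 µM, 1% DMSO final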
# DNMT1 inh: human DNMT1 methyltransferase inhibitors, primary screen, biochemical, molecular beacon, fluorescence, HinP1I cleavage, uHTS. DNA (cytosine-5)-methyltransferase 1 (Homo sapiens), P26358. inhibition (reported as % activation of signal), % at 10 µM. actives 0.83% (n = 360,000); in the data active = inhibition above about 50%
# Rpn11 inh: Rpn11 (PSMD14) deubiquitinase inhibitors, primary screen, biochemical, fluorescence polarization, uHTS; human 26S proteasome, Ub4-pepOG fluorescence polarization; 20S core pre-blocked with epoxomicin; inhibition, % at 20 µM; actives 0.59% (n = 360,000); AID 588493, 2011;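 active = inhibition at 20 µM, scaled to each plate's controls, above about 33%, limit read from the data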
# Target sequence (O00487 whole entry, looked up): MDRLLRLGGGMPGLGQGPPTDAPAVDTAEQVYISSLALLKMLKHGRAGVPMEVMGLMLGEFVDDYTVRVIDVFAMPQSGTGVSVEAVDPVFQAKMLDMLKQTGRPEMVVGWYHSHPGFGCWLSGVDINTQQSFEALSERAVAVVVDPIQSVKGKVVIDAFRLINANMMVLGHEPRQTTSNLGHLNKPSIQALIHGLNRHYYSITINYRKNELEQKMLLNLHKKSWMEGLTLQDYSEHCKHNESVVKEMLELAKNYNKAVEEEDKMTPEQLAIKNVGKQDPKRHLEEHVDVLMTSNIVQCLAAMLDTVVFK
# Scp1 inh: Scp-1 phosphatase inhibitors, primary screen, biochemical, colorimetric, uHTS | AID 493091, 2011 | inhibition, % at 20 µM | Carboxy-terminal domain RNA polymerase II polypeptide A small phosphatase 1 (Homo … | Recombinant Scp1, phosphopeptide, malachite green phosphate absorbance | actives 0.88% (n = 340,000);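 active = inhibition above about 50% at 20 µM, limit read from the data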;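 also: plate controls were DMSO wells with enzyme for no effect and wells lacking enzyme for full effect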
# Target sequence (Q9GZU7 76-261 limits assumed): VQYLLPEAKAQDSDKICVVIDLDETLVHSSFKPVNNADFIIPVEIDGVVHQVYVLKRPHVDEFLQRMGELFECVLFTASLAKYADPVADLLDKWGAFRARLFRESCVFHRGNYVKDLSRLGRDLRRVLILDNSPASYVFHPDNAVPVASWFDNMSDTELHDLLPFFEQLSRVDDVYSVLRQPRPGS
#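 Material – SCP-1 phosphatase catalytic domain, residues 76-261 · Buffer or medium – Acidic Tris acetate buffer with magnesium and detergent · Also added – Phospho 17-mer peptide substrate · Compound – single 20 µM dose, 1% DMSO · Times – 45 min room-temperature reaction, 5 min colour, 30 min stabiliser · Technique – Phosphate-binding colour reagent, absorbance read at 630 nm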
# Scp-1 conf: Scp-1 phosphatase inhibitors, retest, confirmation, biochemical, colorimetric, single concentration | shares compounds with Scp1 inh | recombinant SCP-1 catalytic domain, phosphate release, malachite green absorbance | inhibition, % at 20 µM | actives 61% (n = 2,500) | AID 540281, 2011;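 also: plate controls were DMSO with enzyme for no effect and buffer wells lacking enzyme for full effect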
# MG interference: colorimetric readout interference by compounds, confirmation, artefact control for Scp-1 inhibitor project, biochemical, single concentration; Colorimetric interference counterscreen, malachite green absorbance 630 nm; 2,500 tested, under 10 active; shares compounds with Scp1 inh; apparent inhibition (interference), % at 20 µM;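 also: compounds added after enzyme reaction finished so only phosphate colour detection is probed; plate controls were DMSO wells with completed Scp-1 reaction for no effect and substrate wells lacking enzyme for full effect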
# Scp1 DSF: Scp-1 binding by thermal shift, confirmation, orthogonal assay for Scp-1 inhibitor project, biophysical, differential scanning fluorimetry | shares compounds with Scp1 inh | Recombinant SCP1, Sypro Orange thermal shift Tm | thermal shift relative to vanadate control, % at 40 µM | actives 25% (n = 1,500);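 active = substances whose mean melting-temperature shift, as a percentage of the reference inhibitor's shift, reaches about 5.3%, limit read from the data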;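 also: 0% = Tm of DMSO wells and 100% = Tm with sodium orthovanadate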
# * hit, by the source's call; . = no result given.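 The calls were made as follows, unless noted: active = inhibition of at least 30% at 20 µM; inactive = the rest.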
SMILES,LMPTP block,STEP block,DNMT1 inh,Rpn11 inh,Scp1 inh,Scp-1 conf,MG interference,Scp1 DSF
Cc1ccc(S(=O)(=O)NC(=O)c2ccc(-c3ccc(C)c4ccccc34)o2)cc1,0,4,24,6,61*,77*,-4,2
CN1C(=O)S/C(=C/c2cccn2-c2cccc(C(=O)O)c2)C1=O,1,10,21,-4,7,.,.,.
COC(=O)c1sc2nc(-c3ccco3)ccc2c1N,4,16,-2,2,-4,.,.,.
CCCCCCCCN1C(=O)[C@H](CC(=O)NCc2ccc(OC)c(OC)c2)C[C@@]2(C(=O)OCC)CCCC=C12,4,.,.,.,.,.,.,.
CCOC(=O)N1CCN(c2ccc(S(=O)(=O)N3CCOCC3)cn2)CC1,-1,4,1,-4,80*,-12,-16,.
O=C(Cc1ccc(S(=O)(=O)N2CCOCC2)s1)NC1CCCCC1,6,8,7,-3,61*,70*,-7,7.9*
Cc1cn([C@H]2C[C@H](O)[C@@H](CNCc3ccccc3OCCCN3CCOCC3)O2)c(=O)[nH]c1=O,-1,0,2,3,.,.,.,.
C[C@@H]1CN([C@@H](C)CO)C(=O)Cc2cc(NS(=O)(=O)c3cn(C)cn3)ccc2O[C@@H]1CN(C)C(=O)Nc1ccccc1,0,3,2,2,88*,62*,-8,-4
COC(=O)[C@]12CCCCC=C1N(Cc1ccco1)C(=O)[C@H](CC(=O)NCCC(C)C)C2,0,.,.,.,.,.,.,.
O=C(O)c1ccccc1-c1c2cc(I)c(=O)c(I)c-2oc2c(I)c(O)c(I)cc12,22,-75,34,.,77*,65*,-23,164*
CC(c1ccccc1)C1OCC(C[N+]2(C)CCCCC2)O1 (stereo unspecified),1,-4,-2,-1,93*,83*,-13,-5
CCOC(=O)C1=C(C)NC(C)=C(C(=O)OCC)C1C(=O)OCC(=O)Nc1ccc(NC(C)=O)cc1,-1,2,-3,-2,.,.,.,.
O=C(Nc1cc2c(cc1Cl)OCCCO2)c1ccco1,0,1,11,-2,50,-22,-22,.
COc1cccc2cc(C(=O)CS(=O)(=O)c3ccc(C)cc3)c(=O)oc12,0,1,6,6,66*,-7,-19,.
COc1cccc(OC)c1C(=O)Nc1ccnn1C,0,1,0,5,-7,.,.,.
N#Cc1cc2c(nc1SCC(=O)Nc1sc3c(c1C#N)CCC3)CCC2,1,-1,6,10,6,.,.,.
C/C(=N\NC(=O)c1ccccc1F)c1cccc(NC(=O)c2ccccc2)c1,0,-1,1,-4,-11,.,.,.
COc1cccc(NC(=O)COC(=O)c2ccc(S(=O)(=O)NCc3ccco3)cc2)c1,1,3,29,-12,60*,70*,-7,3
CSc1nc(N)nc2c1ncn2C1OC(CO)C(O)C1O (stereo unspecified),-1,-3,3,-5,-5,-11,-15,.
COc1nc(=O)n(C2CCCO2)cc1C (stereo unspecified),0,-2,0,4,85*,-11,-7,.
COc1ccc(/C=C/C(=O)Oc2cccc(/C=N/NC(=O)c3cccc(F)c3)c2)cc1,5,0,4,8,87*,37*,-11,-12
COCCN1C[C@@H](CO)O[C@@H](n2cnc3c(NC(C)C)ncnc32)C1,-3,3,6,-1,.,.,.,.
CCOC(=O)/C(C#N)=C/c1cccn1-c1ccc(Cl)cc1,5,2,-1,-4,-14,.,.,.
C[C@H](O)C#Cc1cnc2c(c1)C(=O)N([C@H](C)CO)C[C@@H](C)[C@@H](CN(C)Cc1ccc(-c3ccccc3)cc1)O2,0,0,-5,0,.,.,.,.
Cc1cc(C)cc(C(=O)NCC(=O)OCC(=O)Nc2cccnc2Cl)c1,0,-2,-1,-1,-6,.,.,.
SMILES,LMPTP block,STEP block,DNMT1 inh,Rpn11 inh,Scp1 inh,Scp-1 conf,MG interference,Scp1 DSF
CC1CCN(C(=O)COC(=O)/C=C/c2ccco2)CC1,2,10,38,-7,65*,25,-17,.
Cc1c(F)cccc1NC(=O)CCCCCC1NC(=O)NC1C (stereo unspecified),-1,-5,0,-2,-1,0,-7,.
Cc1ccc2nc(/C(C#N)=C/c3ccc(-c4ccccc4C(=O)O)o3)[nH]c2c1,5,4,21,.,54*,47*,-13,7.3*
COc1ccc(/C=N\NC(=O)c2ccc([N+](=O)[O-])c(C)c2)cc1COc1ccccc1C(N)=O,1,6,-6,21,67*,34*,-8,-3
O=C1C(CN2CCCC2)CCCC1CN1CCCC1 (stereo unspecified),-3,-4,-32,-5,5,.,.,.
O=C(COC(=O)/C=C/c1ccco1)Nc1ccc(F)cc1Cl,1,6,24,-13,50*,36*,-19,-11
Cn1cc(Br)c(C(=O)Nc2sc3c(c2C(N)=O)CCCC3)n1,3,5,-3,2,2,.,.,.
CC(C)CCN1CC(C(=O)NCCC2=CCCCC2)CC1=O (stereo unspecified),-1,-2,3,2,0,-21,-19,.
CCC1SC2=NC(C)=C(C(=O)OCCOC)C(/C=C/c3ccccc3OC)N2C1=O (stereo unspecified),1,-4,-14,8,58*,-35,-25,.
Cc1ccccc1N1CCN(S(=O)(=O)c2nnc(NC(=O)c3ccco3)s2)CC1,15,0,-2,2,0,.,.,.
Cn1nnnc1Sc1ncnc2scc(-c3cccs3)c12,.,.,.,.,58*,-3,-22,.
Cc1ccc(C(=O)N/C(=C\c2ccco2)C(=O)NCCN2CCOCC2)cc1,-2,-1,0,1,75*,-18,-16,.
Cc1ccc(NC(=O)CN2C(=O)NC(Cc3ccccc3)C2=O)cc1Cl (stereo unspecified),1,-5,-6,-2,-5,.,.,.
O=C(O)C(=Cc1ccc([N+](=O)[O-])cc1)c1cccc(Cl)c1,-1,-1,6,3,.,.,.,.
